Assay results: ChEMBL document CHEMBL4706580, “4-Amino-1,2,4-triazole-3-thione-derived Schiff bases as metallo-β-lactamase inhibitors” (Eur J Med Chem, 2020)
The source made the active and inactive calls. The calls are words filed in the database; no cut-off is given here.

Columns and labels:
[1] = Inhibition of beta-lactamase VIM2 (unknown origin) expressed in Escherichia coli BL21(DE3) using imipenem as substrate by measuring substrate hydrolysis at 100 uM by spectrophotometric analysis
Outline: (§1)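 Purified enzyme (overproduced in E. coli BL21(DE3), pET-9a; ion-exchange and gel filtration), 1-70 nM final. Reporter substrate 150 μM imipenem, read at 300 nm, 30 °C, 50 mM HEPES pH 7.5. Single-point screen at 100 or 200 μM; Ki from v0/vi vs [I] (0.5–1,000 μM final) assuming competitive inhibition, or Dixon plot. Triplicate.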

[2] = Inhibition of beta-lactamase VIM2 (unknown origin) expressed in Escherichia coli BL21(DE3) using imipenem as substrate by measuring substrate hydrolysis at 200 uM by spectrophotometric analysis; outline: as §1
[3] = Inhibition of beta-lactamase VIM4 (unknown origin) expressed in Escherichia coli BL21(DE3) using imipenem as substrate by measuring substrate hydrolysis at 100 uM by spectrophotometric analysis; outline: as §1
[4] = Inhibition of beta-lactamase IMP-1 (unknown origin) expressed in Escherichia coli BL21(DE3) using imipenem as substrate by measuring substrate hydrolysis at 100 uM by spectrophotometric analysis; outline: as §1
[5] = Inhibition of beta-lactamase VIM4 (unknown origin) expressed in Escherichia coli BL21(DE3) using imipenem as substrate by measuring substrate hydrolysis at 200 uM by spectrophotometric analysis; outline: as §1
[6] = Inhibition of beta-lactamase CphA (unknown origin) expressed in Escherichia coli BL21(DE3) using imipenem as substrate by measuring substrate hydrolysis by spectrophotometric analysis
Outline: (§2)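 Enzyme 0.2–0.8 nM in 15 mM cacodylate pH 6.5, no added zinc, pre-incubated 30 min at 21 °C with inhibitor (100 μM screen). Imipenem substrate added from 10 mM stock; hydrolysis at 300 nm, 30 °C. Residual activity vs three uninhibited samples; Ki (1–100 μM inhibitor) by Hanes linearization, competitive model. Triplicate.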

[7] = Inhibition of beta-lactamase L1 (unknown origin) expressed in Escherichia coli BL21(DE3) using nitrocefin as substrate by measuring substrate hydrolysis at 100 uM preincubated for 30 mins by spectrophotometric analysis
Outline: (§3)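 Enzyme 0.2–0.8 nM in 25 mM HEPES pH 7.5 with 50 μM ZnCl2 final, pre-incubated 30 min at 21 °C with inhibitor (100 μM screen). Nitrocefin 100 μM final, read at 482 nm, 30 °C. Residual activity vs three uninhibited samples; Ki (1–100 μM inhibitor) from Hanes linearization, competitive model. Triplicate.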

[8] = Inhibition of beta-lactamase IMP-1 (unknown origin) expressed in Escherichia coli BL21(DE3) using imipenem as substrate by measuring substrate hydrolysis at 200 uM by spectrophotometric analysis; outline: as §1
[9] = Inhibition of beta-lactamase NDM1 (unknown origin) expressed in Escherichia coli BL21(DE3) using cefotaxime/nitrocefin as substrate by measuring substrate hydrolysis at 100 uM by spectrophotometric analysis
[10] = Inhibition of beta-lactamase NDM1 (unknown origin) expressed in Escherichia coli BL21(DE3) using cefotaxime/nitrocefin as substrate by measuring substrate hydrolysis at 200 uM by spectrophotometric analysis
[11] = Inhibition of beta-lactamase L1 (unknown origin) expressed in Escherichia coli BL21(DE3) using nitrocefin as substrate by measuring substrate hydrolysis at 200 uM preincubated for 30 mins by spectrophotometric analysis
[12] = Inhibition of beta-lactamase VIM2 (unknown origin) expressed in Escherichia coli BL21(DE3) using imipenem as substrate by measuring substrate hydrolysis by spectrophotometric analysis; outline: as §1
[13] = Inhibition of beta-lactamase NDM1 (unknown origin) expressed in Escherichia coli BL21(DE3) using cefotaxime/nitrocefin as substrate by measuring substrate hydrolysis by spectrophotometric analysis
Outline: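 His-tagged enzyme from E. coli BL21(DE3) pET-15b, affinity-purified, 1-70 nM final. Reporter substrate 120 μM cefotaxime (260 nm) or 100 μM nitrocefin (482 nm), 30 °C, 50 mM HEPES pH 7.5. Inhibitor 0.5–1,000 μM final; competitive Ki from v0/vi vs [I] slope or Dixon plot. Triplicate.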

[14] = Inhibition of beta-lactamase VIM4 (unknown origin) expressed in Escherichia coli BL21(DE3) using imipenem as substrate by measuring substrate hydrolysis by spectrophotometric analysis; outline: as §1
[15] = Inhibition of beta-lactamase L1 (unknown origin) expressed in Escherichia coli BL21(DE3) using nitrocefin as substrate by measuring substrate hydrolysis preincubated for 30 mins by spectrophotometric analysis; outline: as §3
[16] = Inhibition of beta-lactamase VIM-2 (unknown origin) expressed in Escherichia coli LZ2310 assessed as potentiation of cefoxitin antibacterial activity by measuring cefoxitin induced diameter of inhibition zone at 40 uM incubated for 18 hrs by disk diffusion method (reference value: 14 mm)
Outline: (§4)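 Efflux-deficient E. coli LZ2310 (NorE, MdfA, AcrA knocked out) carrying pLB-II with the cloned MBL gene. Mueller-Hinton, CLSI disk diffusion; antibiotic disks (30 µg cefoxitin for VIM-2, 10 µg ampicillin for VIM-4, 30 µg ceftazidime for NDM-1/IMP-1) loaded with inhibitor in DMSO (≤15 µL). Zone diameter after 18 h, 35 ± 1 °C; DMSO and 220 µg EDTA controls. Triplicate.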

[17] = Inhibition of beta-lactamase VIM-4 (unknown origin) expressed in Escherichia coli LZ2310 assessed as potentiation of ampicillin antibacterial activity by measuring ampicillin induced diameter of inhibition zone at 40 uM incubated for 18 hrs by disk diffusion method (reference value: 6 mm); outline: as §4
[18] = Inhibition of beta-lactamase CphA (unknown origin) expressed in Escherichia coli BL21(DE3) using imipenem as substrate by measuring substrate hydrolysis at 100 uM by spectrophotometric analysis; outline: as §2
[19] = Inhibition of beta-lactamase IMP-1 (unknown origin) expressed in Escherichia coli BL21(DE3) using imipenem as substrate by measuring substrate hydrolysis by spectrophotometric analysis; outline: as §1

Compound	inhibition [1]	inhibition [2]	inhibition [3]	inhibition [4]	inhibition [5]	inhibition [7]	inhibition [8]	inhibition [9]	inhibition [10]	inhibition [11]	inhibition zone (IZ) [16] [mm]	inhibition zone (IZ) [17] [mm]	inhibition [18] [%]	Ki [6] [µM]	Ki [12] [µM]	Ki [13] [µM]	Ki [14] [µM]	Ki [15] [µM]	Ki [19] [µM]
S=c1[nH]nc(Cc2ccccc2)n1/N=C/c1ccc(OCc2ccccc2)cc1	inactive	inactive	inactive	inactive	inactive	31%	inactive	inactive	inactive	–	–	–	–	5.5	–	–	–	–	–
S=c1[nH]nc(-c2cccc(Br)c2)n1/N=C/c1ccc(OCc2ccccc2)cc1	inactive	inactive	inactive	inactive	inactive	15%	inactive	inactive	inactive	–	–	–	–	–	–	–	–	–	–
Fc1cccc(-c2n[nH]c(=S)n2/N=C/c2ccc(OCc3ccccc3)cc2)c1	inactive	inactive	inactive	60%	inactive	inactive	–	inactive	inactive	inactive	–	–	–	–	–	–	–	–	–
S=c1[nH]nc(C(c2ccccc2)c2ccccc2)n1/N=C/c1ccc(OCc2ccccc2)cc1	inactive	inactive	inactive	–	inactive	inactive	50%	–	60%	inactive	–	–	–	–	–	–	–	–	–
S=c1[nH]nc(-c2ccc(OCc3ccccc3)cc2)n1/N=C/c1ccc(OCc2ccccc2)cc1	inactive	inactive	inactive	–	inactive	inactive	–	–	–	inactive	–	–	–	–	–	3.2	–	–	2.2
S=c1[nH]nc(CCc2ccccc2)n1/N=C/c1ccc(OCc2ccccc2)cc1	inactive	inactive	–	–	–	–	–	30%	–	–	–	6	–	1	–	–	2	32	9
Oc1ccc(/C=N/n2c(-c3ccc(OCc4ccccc4)cc3)n[nH]c2=S)c(O)c1	inactive	inactive	inactive	62%	inactive	inactive	–	42%	–	inactive	–	–	–	–	–	–	–	–	–

More lines, main results first:

inhibition [1]	inhibition [2]	inhibition [3]	inhibition [4]	inhibition [5]	inhibition [7]	inhibition [8]	inhibition [9]	inhibition [10]	inhibition [11]	inhibition zone (IZ) [16] [mm]	inhibition zone (IZ) [17] [mm]	inhibition [18] [%]	Compound	Ki [6] [µM]	Ki [12] [µM]	Ki [13] [µM]	Ki [14] [µM]	Ki [15] [µM]	Ki [19] [µM]
–	–	–	inactive	–	–	inactive	–	–	–	14	6	–	O=C(O)c1ccccc1/C=N/n1c(-c2cc(O)ccc2O)n[nH]c1=S	52	0.6	79	0.2	38	–
inactive	inactive	inactive	30%	inactive	30%	–	–	60%	–	–	–	–	Cc1ccccc1-c1n[nH]c(=S)n1/N=C/c1ccc(F)cc1	–	–	–	–	–	–
–	–	–	54%	–	48%	–	37%	–	–	14	6	54	Cc1ccccc1-c1n[nH]c(=S)n1/N=C/c1cc(O)ccc1O	–	11	–	1.6	–	–
inactive	inactive	inactive	inactive	inactive	inactive	inactive	inactive	inactive	inactive	–	–	36	Cc1ccccc1-c1n[nH]c(=S)n1/N=C/c1cnc[nH]1	–	–	–	–	–	–
–	–	–	inactive	–	–	inactive	–	–	–	14	7	–	COc1cc(O)ccc1/C=N/n1c(-c2ccccc2C)n[nH]c1=S	4	10	120	2.4	6	–
